Consider 11 molecules from ChEMBL document CHEMBL3867444, “Design and synthesis of new potent PTP1B inhibitors with the skeleton of 2-substituted imino-3-substituted-5-heteroarylidene-1,3-thiazolidine-4-one: Part I” (Eur J Med Chem, 2016).

Broadly, the IC50 is the concentration at which inhibition is half-maximal. What is called inhibition is the percentage by which the read-out fell short of the control.

The target in assay [1] is T1, M-phase inducer phosphatase 2 (Homo sapiens, UniProt P30305).
T1 sequence (P30305 whole entry): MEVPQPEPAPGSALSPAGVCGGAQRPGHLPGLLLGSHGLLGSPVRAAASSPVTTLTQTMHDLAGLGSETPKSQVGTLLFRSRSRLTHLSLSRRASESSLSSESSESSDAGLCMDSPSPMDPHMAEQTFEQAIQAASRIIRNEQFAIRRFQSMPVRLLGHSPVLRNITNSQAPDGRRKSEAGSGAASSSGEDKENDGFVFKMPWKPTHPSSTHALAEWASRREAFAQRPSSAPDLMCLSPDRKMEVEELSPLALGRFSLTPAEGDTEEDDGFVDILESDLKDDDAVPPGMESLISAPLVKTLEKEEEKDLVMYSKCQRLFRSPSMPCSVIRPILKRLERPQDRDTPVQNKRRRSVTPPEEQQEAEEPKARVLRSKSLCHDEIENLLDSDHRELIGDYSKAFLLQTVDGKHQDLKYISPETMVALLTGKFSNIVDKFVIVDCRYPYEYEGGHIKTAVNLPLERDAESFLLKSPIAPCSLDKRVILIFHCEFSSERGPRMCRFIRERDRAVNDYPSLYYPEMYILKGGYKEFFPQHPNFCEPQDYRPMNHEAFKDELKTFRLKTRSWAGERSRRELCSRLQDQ
Description: Inhibition of human recombinant GST-tagged CDC25B assessed as reduction in dephosphorylation of florigenic phosphatase substrate preincubated for 1 hr followed by substrate addition measured after 1 hr by fluorescence assay. The procedure, abridged:
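Purified GST-CDC25B fusion protein was preincubated with compound for 1 h, then fluorescein diphosphate (5mM) was added. Fluorescence was read within the linear range of the reaction after 1 h at room temperature. Na₃VO₄ served as positive control and DMSO as negative control.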

The target of assay [2] is T2, M-phase inducer phosphatase 2 (Homo sapiens) (UniProt P30305).
T2 sequence (whole entry): T1 sequence (P30305 whole entry)
Description: Inhibition of human recombinant GST-tagged CDC25B assessed as reduction in dephosphorylation of florigenic phosphatase substrate at 5 ug/ml preincubated for 1 hr followed by substrate addition measured after 1 hr by fluorescence assay relative to control.

In assay [3] the target is T3, Tyrosine-protein phosphatase non-receptor type 1 (Homo sapiens) (UniProt P18031).
T3 sequence (whole entry): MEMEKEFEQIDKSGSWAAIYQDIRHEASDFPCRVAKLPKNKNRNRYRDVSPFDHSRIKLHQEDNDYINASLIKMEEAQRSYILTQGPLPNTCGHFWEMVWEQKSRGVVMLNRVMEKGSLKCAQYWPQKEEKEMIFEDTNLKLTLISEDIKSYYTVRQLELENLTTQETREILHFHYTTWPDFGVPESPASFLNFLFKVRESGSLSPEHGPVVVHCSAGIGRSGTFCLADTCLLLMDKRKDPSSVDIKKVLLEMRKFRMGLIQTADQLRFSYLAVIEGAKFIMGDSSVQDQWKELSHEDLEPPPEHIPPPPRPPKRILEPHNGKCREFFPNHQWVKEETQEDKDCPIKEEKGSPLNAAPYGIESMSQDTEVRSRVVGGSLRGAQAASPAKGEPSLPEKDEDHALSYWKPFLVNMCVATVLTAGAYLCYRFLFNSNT
Description: Inhibition of human recombinant GST-tagged PTP1B catalytic domain expressed in Escherichia coli BL21-[…] plus (DE3) at 20 ug/ml using pNPP as substrate relative to control.

The target of assay [4] is T3, Tyrosine-protein phosphatase non-receptor type 1 (Homo sapiens). Description: Inhibition of human recombinant GST-tagged PTP1B catalytic domain expressed in Escherichia coli BL21-[…] plus (DE3) at 5 ug/ml using pNPP as substrate relative to control.
Assay [5] has as its target T4, Tyrosine-protein phosphatase non-receptor type 1 (Homo sapiens, UniProt P18031).
T4 sequence (P18031 whole entry): T3 sequence (whole entry)
The experiment in a line: Inhibition of human recombinant GST-tagged PTP1B catalytic domain expressed in Escherichia coli BL21-[…] plus (DE3) using pNPP as substrate.

Assay [6] concerns the target T4, Tyrosine-protein phosphatase non-receptor type 1. Description: Inhibition of PTP1B (unknown origin).

For `CC(C)N1C(=O)/C(=C/c2ccc(OCCN(C)c3ccccn3)cc2)S/C1=N\O`, the IC50 in assay [1] turned out to be 2.47 µM. For the same molecule, the results for the inhibition in assay [2], in assay [3] and in assay [4] were 98.5%, 67.5% and 19.3%, respectively.

For the molecule `CCOC(=O)c1c(C)[nH]c(/C=C2\S/C(=N\c3ccccc3F)N(c3ccccc3F)C2=O)c1C`, the IC50 in assay [1] was 3.66 µM. Further, the inhibition in assay [2] is 64.2%; in assay [3], 98.3%; in assay [4], 45%.

Regarding `CCOC(=O)c1c(C)[nH]c(/C=C2\S/C(=N\c3ccccc3)N(c3ccccc3)C2=O)c1C`, the figures for the IC50 in assay [5] and in assay [1] were 8.66 µM and 1.66 µM, respectively. The results for the inhibition in assay [2], in assay [3] and in assay [4] were 83.7%, 99.9% and 81.1%, respectively.

Take `CCOC(=O)c1c(C)[nH]c(/C=C2\S/C(=N/O)N(C(C)C)C2=O)c1C`: the concentration for half-maximal inhibition (IC50) in assay [1] came to 5.83 µM. For the same molecule, the inhibition in assay [2] is 80.2%; in assay [3] it was 95.8%; in assay [4], 49%.

Turning to `CCOC(=O)c1c(C)[nH]c(/C=C2\S/C(=N\c3cccc(F)c3)N(c3cccc(F)c3)C2=O)c1C`, the IC50 in assay [5] was found to be 6.83 µM; in assay [1], 3.39 µM. Also, the results for the inhibition in assay [2], in assay [3] and in assay [4] were 82.8%, 96.3% and 74.2%, respectively.

`Cc1cc(I)cc2c1NC(c1cccc(N)c1)C1CC=CC21` (stereo not given): the IC50 in assay [6] came out at 7.5 µM.

Regarding `CCOC(=O)c1c(C)[nH]c(/C=C2\S/C(=N\c3ccc(C)cc3)N(c3ccc(C)cc3)C2=O)c1C`, the inhibition in assay [3] was determined as 28.4%.

Turning to `CCOC(=O)c1c(C)[nH]c(/C=C2\S/C(=N\c3ccc(F)cc3)N(c3ccc(F)cc3)C2=O)c1C`, the IC50 in assay [5] came to 6.09 µM; in assay [1], 2.87 µM. In addition, the inhibition in assay [2] came to 84.7%; in assay [3] it was 94.5%; in assay [4] it was 82.7%.

As for `CCOC(=O)c1c(C)[nH]c(/C=C2\S/C(=N\c3ccc(OC)cc3)N(c3ccc(OC)cc3)C2=O)c1C`, the half-inhibitory concentration (IC50) in assay [1] was determined as 2.74 µM. The inhibition was 76.5% in assay [2], 98.7% in assay [3] and 47.7% in assay [4].

SODIUM ORTHOVANAD: the IC50 in assay [1] was determined as 0.91 µM.

Take `CC/N=C1\S/C(=C\c2ccc(OCCN(C)c3ccccn3)cc2)C(=O)N1CC`: the inhibition in assay [3] is 42.1%.
